# ChEMBL document CHEMBL4400554, “Ketamine esters and amides as short-acting anaesthetics: Structure-activity relationships for the side-chain” (Bioorg Med Chem, 2019)
# Tests used:
# Rattus norvegicus [1] = assay: Short-acting anaesthetic activity in Sprague-Dawley rat assessed as dose causing loss of righting reflex at 20 mg/kg/min followed by dose reduction to 6.7 mg/kg/min dosed via infusion; format: functional
# How it was run: (§1)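 Rats (230 to 320g) restrained; drug at 10mg/ml infused via marginal tail vein cannula by syringe driver at 20 mg/kg/min until loss of righting reflex and PWR=1. Rate then cut to 6.7 mg/kg/min and titrated up-and-down for 10 min. PWR scored each minute by 1 s firm digital pressure on forepaw. Three rats per study, ketamine as within-group control, randomised order, ≥4 h between runs.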
# Rattus norvegicus [2] = assay: Analgesic activity in Sprague-Dawley rat assessed as minimal dose for loss of pedal withdrawal reflex at 20 mg/kg/min followed by dose reduction to 6.7 mg/kg/min dosed via infusion; format: functional; settings: read-out: MED; how it was run: as §1
# Glutamate NMDA receptor = assay: Displacement of [3H] MK-801 from NMDA glutamate ion channel in Wistar rat brain membranes (minus cerebellum) after 3 hrs by scintillation counting analysis; format: cell membranes
# How it was run: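 Radioligand binding in Wistar rat brain (minus cerebellum) preparations with MK-801 as ligand.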
# Rattus norvegicus [3] = assay: Short-acting anaesthetic activity in Sprague-Dawley rat assessed as time for return of righting reflex after infusion stopped at 20 mg/kg/min followed by dose reduction to 6.7 mg/kg/min dosed via infusion; format: functional
# How it was run: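 Rats (230 to 320g) given tail-vein infusion of drug at 10mg/ml, 20 mg/kg/min until LORR and PWR=1, then 6.7 mg/kg/min titrated up-and-down to hold dorsal recumbency and PWR=1 to 10 min before stopping. Time from cessation to return of righting reflex recorded. Three rats per study, ketamine as own control, randomised order, ≥4 h recovery.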
# [4] = biological target: Glutamate [NMDA] receptor; assay: Binding affinity to NMDA receptor (unknown origin); format: protein-complex assay, Homo sapiens
# How it was run: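 Radioligand binding on Wistar rat brain (minus cerebellum) preparations, MK-801 as ligand, in 5 mM Tris-acetate buffer pH 7.4, 3 h at 25°C; IC50 in µM.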
SMILES,EC (Rattus norvegicus [1]),minimal effective dose (Rattus norvegicus [2]),IC50 (Glutamate NMDA receptor),Time (Rattus norvegicus [3]),Ki [4]
O=C(CCNC1(c2ccccc2Cl)CCCCC1=O)Oc1ccccc1 (stereo not drawn),>200 mg/kg,> 200 mg/kg,73 µM,,
COC(=O)CCCCCCNC1(c2ccccc2Cl)CCCCC1=O (stereo not drawn),>200 mg/kg,> 200 mg/kg,51 µM,,
CC(C)NC(=O)CCNC1(c2ccccc2Cl)CCCCC1=O (stereo not drawn),82 mg/kg,> 200 mg/kg,58 µM,82 s,
CNC(=O)CCNC1(c2ccccc2Cl)CCCCC1=O (stereo not drawn),58 mg/kg,> 200 mg/kg,73 µM,85 s,
CC(C)OC(=O)CNC1(c2ccccc2Cl)CCCCC1=O (stereo not drawn),>200 mg/kg,> 200 mg/kg,45 µM,,
CN(C)C(=O)CCNC1(c2ccccc2Cl)CCCCC1=O (stereo not drawn),110 mg/kg,113 mg/kg,416 µM,623 s,
COC(=O)COCCNC1(c2ccccc2Cl)CCCCC1=O (stereo not drawn),>200 mg/kg,> 200 mg/kg,13 µM,,
CCNC(=O)CCNC1(c2ccccc2Cl)CCCCC1=O (stereo not drawn),112 mg/kg,139 mg/kg,935 µM,237 s,
CNC1(c2ccccc2Cl)CCCCC1=O (stereo not drawn) [KETAMINE],23 mg/kg,28 mg/kg,0.7 µM,1075 s,1.9 µM
O=C1CCCCC1(NCCCN1CCCCC1)c1ccccc1Cl (stereo not drawn),67 mg/kg,130 mg/kg,41 µM,556 s,
COC(=O)CNC1(c2ccccc2Cl)CCCCC1=O (stereo not drawn),>200 mg/kg,> 200 mg/kg,308 µM,,
CCS(=O)(=O)CCNC1(c2ccccc2Cl)CCCCC1=O (stereo not drawn),>200 mg/kg,> 200 mg/kg,> 1000 µM,,
COC(=O)C(C)(C)CCCNC1(c2ccccc2Cl)CCCCC1=O (stereo not drawn),52 mg/kg,> 200 mg/kg,125 µM,580 s,
CNC(=O)CCCCNC1(c2ccccc2Cl)CCCCC1=O (stereo not drawn),83 mg/kg,> 200 mg/kg,77 µM,125 s,
NC(=O)CCNC1(c2ccccc2Cl)CCCCC1=O (stereo not drawn),>200 mg/kg,> 200 mg/kg,500 µM,,
CC(C)OC(=O)CCNC1(c2ccccc2Cl)CCCCC1=O (stereo not drawn),33 mg/kg,37 mg/kg,134 µM,83 s,
CCOC(=O)CCOCCNC1(c2ccccc2Cl)CCCCC1=O (stereo not drawn),>200 mg/kg,> 200 mg/kg,87 µM,,
COCCOC(=O)CCCCNC1(c2ccccc2Cl)CCCCC1=O (stereo not drawn),>200 mg/kg,> 200 mg/kg,19 µM,,
CCOC(=O)C(C)CCCNC1(c2ccccc2Cl)CCCCC1=O (stereo not drawn),50 mg/kg,55 mg/kg,107 µM,260 s,
COC(=O)CCCCCNC1(c2ccccc2Cl)CCCCC1=O (stereo not drawn),>200 mg/kg,> 200 mg/kg,44 µM,,
CN(C)C(=O)CCCCNC1(c2ccccc2Cl)CCCCC1=O (stereo not drawn),>200 mg/kg,> 200 mg/kg,> 1000 µM,,
COC(=O)CCCCNC1(c2ccccc2Cl)CCCCC1=O (stereo not drawn),34 mg/kg,44 mg/kg,3 µM,99 s,
